# SUMO1-SIM PPI = SUMO1-SIM interaction modulation | P63165 | inhibition, % at 20 µM | hit rate 0.33% among 360,000 | SUMO1 binding to a labelled peptide, TR-FRET, 1 h; in the data active means inhibition above about 37%
# LMPTP block = LMPTP (human) inhibition; P24666; recombinant LMPTP-A, OMFP fluorogenic substrate, fluorescence intensity; inhibition, % at 20 µM; hit rate 0.22% among 360,000; AID 651560;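 active means compounds that cut the enzyme signal by at least half of the control window in the single-dose screen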;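 further: plate controls were DMSO wells with enzyme plus substrate for no effect and substrate without enzyme for full effect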
#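 material = LMPTP-A | quantity = 0.625 nM enzyme | reagent = OMFP substrate, 400 µM final | buffer or medium = Bis-Tris pH 6.0, DTT, detergent | detection = endpoint fluorescence intensity from OMFP dephosphorylation | dosing = single 20 µM dose | read-out basis = % inhibition relative to no-enzyme and uninhibited control wells | control set = no-enzyme and uninhibited controls | timing = 50 min at room temperature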
# Scp-1 inhibitor = inhibitors of human Scp-1 phosphatase; Recombinant Scp1, phosphopeptide, malachite green phosphate absorbance; hit rate 0.88% among 340,000; AID 493091; inhibition, % at 20 µM; Q9GZU7;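 active means inhibition above about 50% at 20 µM, limit read from the data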;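 further: plate controls were DMSO wells with enzyme for no effect and wells lacking enzyme for full effect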
#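 Test system: SCP-1 catalytic domain; Buffer or medium: Acidic Tris acetate buffer with magnesium and detergent; Also added: Phosphorylated 17-residue peptide substrate; Compound: single 20 µM dose, 1% DMSO; Schedule: enzyme reaction 45 min at room temperature, colour 5 min, stabilisation 30 min; Signal: Phosphate-binding colour reagent, absorbance read at 630 nm.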
# DNMT1 block = blocks human DNA methyltransferase DNMT1; P26358; DNMT1 molecular beacon, Hinp1I cleavage, fluorescence; inhibition (reported as % activation of signal), % at 10 µM; hit rate 0.83% among 360,000; in the data active means inhibition above about 50%
# Target sequence (P26358 504-1616 limits assumed): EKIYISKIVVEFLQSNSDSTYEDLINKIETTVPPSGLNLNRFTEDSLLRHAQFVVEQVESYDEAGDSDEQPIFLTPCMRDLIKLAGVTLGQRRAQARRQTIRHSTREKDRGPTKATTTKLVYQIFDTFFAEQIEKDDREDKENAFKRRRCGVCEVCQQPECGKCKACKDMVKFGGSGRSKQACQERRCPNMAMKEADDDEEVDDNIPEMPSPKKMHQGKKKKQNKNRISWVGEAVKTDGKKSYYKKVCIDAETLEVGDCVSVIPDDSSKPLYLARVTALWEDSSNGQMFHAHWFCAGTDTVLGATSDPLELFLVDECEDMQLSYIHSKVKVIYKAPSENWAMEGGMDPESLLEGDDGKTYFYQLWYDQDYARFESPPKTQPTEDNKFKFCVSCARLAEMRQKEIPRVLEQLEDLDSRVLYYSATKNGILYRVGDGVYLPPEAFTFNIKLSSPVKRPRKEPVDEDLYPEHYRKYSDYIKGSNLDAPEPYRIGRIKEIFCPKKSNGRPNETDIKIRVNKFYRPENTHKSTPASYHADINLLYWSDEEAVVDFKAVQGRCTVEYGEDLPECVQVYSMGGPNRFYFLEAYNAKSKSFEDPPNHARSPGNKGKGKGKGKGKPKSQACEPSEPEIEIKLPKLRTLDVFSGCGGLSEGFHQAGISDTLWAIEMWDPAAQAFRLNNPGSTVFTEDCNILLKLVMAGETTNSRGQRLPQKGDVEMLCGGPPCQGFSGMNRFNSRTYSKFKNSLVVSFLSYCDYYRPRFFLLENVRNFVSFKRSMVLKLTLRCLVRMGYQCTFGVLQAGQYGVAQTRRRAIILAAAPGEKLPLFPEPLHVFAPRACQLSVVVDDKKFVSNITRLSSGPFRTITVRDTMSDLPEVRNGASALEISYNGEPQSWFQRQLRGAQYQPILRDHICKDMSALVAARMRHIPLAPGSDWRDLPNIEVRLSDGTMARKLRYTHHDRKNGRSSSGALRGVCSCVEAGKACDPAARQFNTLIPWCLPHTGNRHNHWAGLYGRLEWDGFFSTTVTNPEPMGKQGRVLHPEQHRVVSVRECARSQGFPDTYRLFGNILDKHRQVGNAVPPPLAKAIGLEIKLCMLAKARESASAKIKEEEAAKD
# CASP6 VEID inh = caspase-6 (human) enzyme inhibition | purified caspase-6, Z-VEID-R110 cleavage fluorescence | inhibition, % at 12.5 µM | P55212 | hit rate 0.53% among 350,000;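 active means mean inhibition across replicates at least about 35%, with every replicate also reaching that limit, limit read from the data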;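 further: 0% = median of neutral control wells and 100% = no fluorescence left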
# STEP inh = blocks human striatal-enriched tyrosine phosphatase; recombinant STEP, OMFP fluorogenic substrate, fluorescence; inhibition, % at 20 µM; hit rate 0.25% among 360,000;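 active means inhibition at 20 µM, scaled per plate between control wells, above about 37%, limit read from the data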;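 further: 0% = DMSO with enzyme and substrate and 100% = substrate only without enzyme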
#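 System: STEP phosphatase, cell-free reaction; Buffer or medium: Bis-Tris pH 6.0 buffer with DTT, detergent; Incubation: 20 min at room temperature, dark; Measured by: fluorescence, 480/540 nm.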
# * hit, by the source's call; nt = not tested or not shown; ! = not active in a repeat. Shown are actives, neighbours in structure and some others; about 1.7% of the full set was active somewhere.
SMILES,SUMO1-SIM PPI,LMPTP block,Scp-1 inhibitor,DNMT1 block,CASP6 VEID inh,STEP inh
COc1ccc(-c2cc3c(=O)n(CC(=O)N4CCCC4)ncn3n2)cc1,58*,1,-8,14,3,-1
COC(=O)c1ccc2c(c1)C(C)(C)C(/C=C/c1ccc(O)cc1)=[N+]2C,-10,7,99*,-19,nt,-6
Cc1nnc(N=c2ssnc2Cl)o1,-5,55*,12,-10,22,14
COc1ccc(Sc2ccc(/C=C3\C(=O)NN(c4ccccc4)C3=O)o2)cc1,7,4,35,56*,nt,8
N#CCNC(=O)c1nn2c(C(F)(F)F)cc(-c3ccccc3)nc2c1Br,-15,0,-9,-6,2,0
Cc1ccc(-n2nc(C)c(/C=N/n3c(C)n[nH]c3=S)c2Cl)cc1,38*,0,-10,1,-5,1
CCCc1nn2c(=O)cc(COc3ccc(NC(=O)c4ccco4)cc3)nc2s1,66*,0,-7,-2,0,-1
CSCCOC(=O)c1[nH]c2c(c1C)C(=O)CC(c1ccco1)C2 (stereo unspecified),4,22,75*,29,25,0
O=C(N/N=C/c1ccc[nH]1)c1ccccc1O,5,1,-8,-4,60*,-2
Nc1nn(-c2cccc(F)n2)cc1-c1ccc(Cl)cc1,6,-1,-3,2,-2,-2
CCOC(=O)C1CCN(S(=O)(=O)c2ccc3c(c2)CC(=O)N3C)CC1,-1,-1,69*,-4,3,0
COc1ccc(CCNC(=O)COc2ccc([N+](=O)[O-])cc2)cc1,-12,1,-5,0,4,-1
CC(C)CSc1n[nH]c(=S)s1,-1,7,4,3,1,2
CCc1ccc(/C=C2\SC(=S)N(CCCC(=O)Nc3ccc(C(=O)O)cc3)C2=O)cc1,-24,64*,9,1,3,16
O=C(O)C(O)c1ccccc1 (stereo unspecified),5,-1,-6,2,3,-3
COc1cccc(CC(=O)N(CCC2=CCCCC2)c2c(N)n(Cc3ccccc3)c(=O)[nH]c2=O)c1,-1,-1,-11,-2,1,-1
Cc1ccc[n+](C2C(c3ccc([N+](=O)[O-])cc3)C(C#N)=C([S-])NC2(O)C2CC2)c1 (stereo unspecified),-10,17,6,4,-19,2
O=C(NC(=O)c1csnn1)Nc1ccccc1Cl,-2,-1,-5,-5,61*,8
CCOc1cccc(NC(=O)CSc2sc3c(O)cc(=O)[nH]c3c2C#N)c1,2,4,-1,4,16,5
COC(=O)c1ccc(OCC(=O)Nc2nn(-c3ccccc3)nc2C(N)=O)cc1,50*,-2,2,-27,nt,-2
Fc1ccc(Nc2nnc(-c3ccncc3)s2)cc1Cl,43*,9,nt,0,-5,-1
Cc1ccccc1N(CC(=O)NCCSc1ccccn1)S(=O)(=O)c1ccccc1,2,-1,1,0,2,-4
COc1ccc(NC(=O)CSc2nccn2C)c([N+](=O)[O-])c1,-14,0,-4,1,1,4
C[C@@H]1CN([C@H](C)CO)C(=O)c2cc(NC(=O)Nc3ccc4c(c3)OCO4)ccc2O[C@@H](C)CCCCO[C@@H]1CN(C)S(=O)(=O)c1ccc(F)cc1,nt,nt,nt,nt,0,nt
O=C(O)C(O)c1ccco1 (stereo unspecified),5,31,77*,92*,nt,53*
SMILES,SUMO1-SIM PPI,LMPTP block,Scp-1 inhibitor,DNMT1 block,CASP6 VEID inh,STEP inh
Oc1ccc(/C=N/NC(=S)Nc2cccnc2)c(O)c1O,81*,84*,6,3,49*,16
Cc1cc(NC(=O)COC(=O)COc2ccc(C(=O)c3ccccc3)cc2)no1,-3,0,-11,2,nt,2
CC(NC(=O)C1CCN(S(=O)(=O)c2ccc3c(c2)NC(=O)CO3)CC1)c1ccccc1 (stereo unspecified),-6,1,-1,1,4,1
C[C@@H]1CN([C@H](C)CO)C(=O)CCCn2cc(nn2)CO[C@H]1CN(C)C(=O)Nc1ccnc(N2CCOCC2)c1,108*,14,nt,2,-1,3
CSc1nc(SCC(=O)O)c2sc3nc(-c4ccccc4)c4c(c3c2n1)CCC4,101*,95*,60*,97*,13,97*
COC(=O)[C@H](C)N1C/C=C\COc2c(Cl)cc(Cl)cc2S1(=O)=O,6,0,4,4,0,-1
C=C(C)C(=O)N1CC2(CC(c3cccc(NC(=O)c4ccccc4)c3)=NO2)C[C@@H]1C(N)=O (stereo partly specified),0,-1,8,1,5,1
CCCCCn1c(N)c(-c2nc3ccccc3s2)c2c([N+](=O)[O-])nn(C)c(=O)c21,-2,5,-2,0,0,-2
CC(C)(C)c1cc(C(=O)O)n(Cc2ccc(Cl)cc2Cl)n1,49*,0,-13,3,-2,1
CCN(CC)S(=O)(=O)c1cccc(NC(=O)COC(=O)/C=C/c2ccco2)c1,-3,0,10,4,8,-2
O=C1NC(=Nc2ccccc2Cl)S/C1=C\c1cccc([N+](=O)[O-])c1O,10,7,-7,8,39*,3
CCCc1cc(C(=O)OC)c(NC(=O)CCCC(=O)O)s1,2,0,8,-3,-2,-2
Cc1nnc2c(NCC(C)c3ccccc3)nc3ccccc3n12 (stereo unspecified),48*,1,-4,3,-5,2
Cc1cc(=O)oc2c1c(C)nn2-c1nn[nH]n1,3,-3,68*,1,nt,-1
O=C(C[C@H]1CC[C@@H](NC(=O)C2CCOCC2)[C@H](CO)O1)NCC1CC1,nt,nt,nt,nt,1,nt
COc1ccc(NC(=O)N(C)C[C@H]2Oc3c(NC(=O)Nc4ccccc4)cccc3C(=O)N([C@@H](C)CO)C[C@@H]2C)cc1,nt,nt,nt,nt,2,nt
O=C(/C=C/[C@H]1O[C@@H](n2ccc(=O)[nH]c2=O)[C@H](O)[C@@H]1O)NCc1ccco1,1,-2,nt,6,18,-3
CCOC(=O)C1CCN(C(=O)Cc2cccc3ccccc23)CC1,-3,-3,5,-1,nt,1
Cn1c(N)c(C(=O)COC(=O)c2cc3ccccc3cc2O)c(=O)n(C)c1=O,51*,2,-19,-19,-2,4
O=C(N/N=C/c1cc(Br)c(O)c(Br)c1O)c1cccnc1,-5,-1,11,19,40*,7
CN1C(=O)c2cc(NC(=O)C3CC3)ccc2OC[C@H]2O[C@@H](CC(=O)O)CC[C@@H]21,nt,nt,nt,nt,37*,nt

# Compound activity: PubChem BioAssay, several laboratories
